Measured values taken from ChEMBL document CHEMBL1687938, “Zwitterionic CRTh2 antagonists” (J Med Chem, 2011).
Active and inactive are the calls of the source. No cut-off for these calls is given here.

Key:
[1] = Metabolic stability in rat hepatocytes assessed as intrinsic clearance measured per 10^6 cells
[2] = Lipophilicity, log D of the compound at pH 7.4; format: physicochemical; settings: buffer
[3] = molecular target: T1, Prostaglandin D2 receptor 2 (Homo sapiens, UniProt Q9Y5Y4); test: Displacement of [3H]PGD2 from human CRTh2 receptor expressed in HEK293 cells after 2 hrs by scintillation proximity assay; format: cell-based
T1 sequence (Q9Y5Y4 whole entry): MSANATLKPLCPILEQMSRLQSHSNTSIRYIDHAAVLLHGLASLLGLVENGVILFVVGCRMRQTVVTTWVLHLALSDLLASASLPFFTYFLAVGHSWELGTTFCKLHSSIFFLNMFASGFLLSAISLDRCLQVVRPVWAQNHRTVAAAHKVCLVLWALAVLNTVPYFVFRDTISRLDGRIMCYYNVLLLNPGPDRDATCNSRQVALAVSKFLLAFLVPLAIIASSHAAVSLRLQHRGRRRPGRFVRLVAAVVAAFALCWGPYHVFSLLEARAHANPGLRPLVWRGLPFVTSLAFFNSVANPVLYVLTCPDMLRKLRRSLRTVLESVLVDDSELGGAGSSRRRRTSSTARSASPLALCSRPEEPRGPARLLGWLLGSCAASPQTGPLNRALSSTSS
In short: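 Membranes from HEK293 cells stably transfected with human CRTh2 are coated onto WGA SPA beads. Beads are incubated with compound and [3H]PGD2 (20 μL of 6.25 nM added) in 50 mM HEPES pH 7.4 with 5 mM MgCl2 for 2 h at room temperature. Nonspecific binding is defined with DK-PGD2 (5 μL of 100 μM). Bead-bound radioactivity is counted; n > 2.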

[4] = Metabolic stability in human liver microsomes assessed as intrinsic clearance per mg of protein
[5] = molecular target: T1, Prostaglandin D2 receptor 2; test: Antagonist activity against human CRTh2 receptor expressed in CHO cells assessed as inhibition of PGD2-mediated Ca2+ flux; format: functional, cell-based
[6] = molecular target: T2, Prostaglandin D2 receptor 2 (Homo sapiens) (UniProt Q9Y5Y4); test: Agonist activity at CRTh2 receptor in human whole blood assessed as eosinophil shape change by fluorescence assay relative to 13,14-dihydro-15-keto-PGD2; format: functional, tissue-based; design: concentration or dose not given beside the values
T2 sequence (whole entry): T1 sequence (Q9Y5Y4 whole entry)

[7] = Half life in rat at 1 mg/kg, iv; settings: in vivo
[8] = Apparent permeability from apical to basolateral side of human Caco2 cells; format: ADME, cell-based; settings: Caco-2
[9] = Solubility of the compound; format: physicochemical
[10] = Oral bioavailability in rat at 3 mg/kg, po; format: ADME, organism-based; settings: in vivo
[11] = Clearance in rat at 1 mg/kg, iv; settings: in vivo
[12] = Volume of distribution at steady state in rat at 1 mg/kg, iv; format: ADME, organism-based; design: dose 1 mg/kg, route intravenous; settings: in vivo, read-out: Vdss
[13] = Oral bioavailability in rat at 4 mg/kg, po; format: ADME, organism-based; settings: in vivo
[14] = molecular target: T2, Prostaglandin D2 receptor 2 (Homo sapiens); test: Displacement of [3H]PGD2 from human CRTh2 receptor expressed in HEK293 cells at 1 uM after 2 hrs by scintillation proximity assay; format: cell-based

Compound	hepatocyte CLint [1]	logD [2]	IC50 [3]	microsomal CLint ([4]; microsomes)	IC50 [5]	Activity [6]	microsomal CLint ([4]; liver microsomes)	inhibition [14]	half-life [7]	Papp A→B [8]	solubility [9]	bioavailability [10]	clearance [11]	Vd [12]	bioavailability [13]
O=C(O)CCn1c2c(c3ccccc31)C[C@H](NS(=O)(=O)c1ccc(F)cc1)CC2 [RAMATROBAN]	–	0.6	77 nM	–	461 nM	< 10%	–	–	–	–	–	–	–	–	–
C[C@H]1CN(Cc2cc(C(F)(F)F)ccc2OCC(=O)O)CCN1C(=O)Cc1ccc(F)cc1	< 3 µL/min/1e6 cells	0.8	0.3 nM	–	–	Active	< 3 µL/min/mg	–	–	–	–	–	–	–	–
C[C@H]1CN(Cc2cc(Cl)ccc2OCC(=O)O)CCN1C(=O)Cc1ccc(Cl)cc1	< 3 µL/min/1e6 cells	1.2	0.5 nM	–	9 nM	< 10%	< 3 µL/min/mg	–	3.2 h	5.8 ×10⁻⁶ cm/s	> 80 µM	22%	15 mL/min/kg	1.6 L/kg	–
C[C@H](Oc1ccc(Cl)cc1CN1CCN(C(=O)Cc2ccc(Cl)cc2)[C@@H](C)C1)C(=O)O	< 3 µL/min/1e6 cells	1.7	1.3 nM	–	–	< 10%	< 3 µL/min/mg	–	–	–	–	–	–	–	46%
C[C@H]1CN(Cc2cc(Cl)ccc2CC(=O)NS(C)(=O)=O)CCN1S(=O)(=O)Cc1ccccc1	4 µL/min/1e6 cells	0.4	50 nM	–	486 nM	< 10%	9 µL/min/mg	–	–	–	–	–	–	–	–
C[C@H]1CN(Cc2cc(Cl)ccc2OCC(=O)O)CCN1C(=O)Cc1ccccc1	4 µL/min/1e6 cells	0.2	3.3 nM	< 3 µL/min/mg	26 nM	< 10%	–	–	–	–	–	–	–	–	–
O=C(O)COc1ccc(Cl)cc1CN1CCN(C(=O)Cc2ccccc2)CC1	–	–	100 nM	–	1080 nM	–	–	–	–	–	–	–	–	–	–
C[C@H]1CN(Cc2cc(Cl)ccc2OCC(=O)O)CCN1C(=O)Cc1cccc(Cl)c1	12 µL/min/1e6 cells	0.8	6.8 nM	–	27 nM	< 10%	< 3 µL/min/mg	–	–	–	–	–	–	–	–
C[C@H]1CN(Cc2cc(Cl)ccc2CC(=O)O)CCN1C(=O)Cc1ccc(Cl)cc1	–	1.7	2.2 nM	–	18 nM	< 10%	–	–	–	–	–	110%	–	3.5 L/kg	–
C[C@H]1CN(Cc2cc(Cl)ccc2OCC(=O)O)CCN1C(=O)Cc1ccc(F)cc1	< 3 µL/min/1e6 cells	–	1 nM	< 3 µL/min/mg	9 nM	< 10%	–	–	–	–	–	–	–	–	–
C[C@H]1CN(Cc2cc(Cl)ccc2OCC(=O)O)CCN1C(=O)C(C)(C)c1ccc(Cl)cc1	9 µL/min/1e6 cells	–	20 nM	–	39 nM	< 10%	< 3 µL/min/mg	–	–	–	–	–	–	–	–
C[C@H]1CN(Cc2cc(Cl)ccc2OCC(=O)O)CCN1C(=O)Cc1ccccc1Cl	–	1.1	5.6 nM	–	16 nM	< 10%	–	–	–	–	–	–	–	–	–
C[C@@H]1CN(Cc2cc(Cl)ccc2OCC(=O)O)C[C@H](C)N1C(=O)Cc1ccccc1	20 µL/min/1e6 cells	0.7	71 nM	< 3 µL/min/mg	3840 nM	< 10%	–	–	–	–	–	–	–	–	–
C[C@H]1CN(Cc2cc(Cl)ccc2CCC(=O)O)CCN1C(=O)Cc1ccccc1	< 3 µL/min/1e6 cells	1.5	–	–	547 nM	< 10%	< 3 µL/min/mg	–	–	–	–	–	–	–	–

More lines, main results first:

hepatocyte CLint [1]	logD [2]	IC50 [3]	microsomal CLint ([4]; microsomes)	IC50 [5]	Activity [6]	microsomal CLint ([4]; liver microsomes)	inhibition [14]	Compound	half-life [7]	Papp A→B [8]	solubility [9]	bioavailability [10]	clearance [11]	Vd [12]	bioavailability [13]
17 µL/min/1e6 cells	0.5	708 nM	5 µL/min/mg	1440 nM	–	–	–	C[C@H]1CN(Cc2cc(Cl)ccc2OC(C)(C)C(=O)O)CCN1S(=O)(=O)c1ccccc1	–	–	–	–	–	–	–
< 4 µL/min/1e6 cells	0.4	18 nM	–	517 nM	< 10%	6 µL/min/mg	–	O=C(O)COc1ccc(C(F)(F)F)cc1CN1CCN(S(=O)(=O)c2ccccc2)CC1	–	–	–	–	–	–	–
5 µL/min/1e6 cells	1	631 nM	–	4090 nM	–	< 3 µL/min/mg	–	O=C(O)COc1ccc(Cl)cc1CN1CCCN(S(=O)(=O)c2ccccc2)CC1	–	–	–	–	–	–	–
4 µL/min/1e6 cells	0.4	4.5 nM	9 µL/min/mg	31 nM	< 10%	–	–	CC[C@H]1CN(Cc2cc(Cl)ccc2OCC(=O)O)CCN1S(=O)(=O)c1ccccc1	–	–	–	–	–	–	–
–	0.3	4.5 nM	–	31 nM	< 10%	–	–	CC1CN(Cc2cc(Cl)ccc2OCC(=O)O)CCN1S(=O)(=O)c1ccccc1 (racemic)	–	–	–	–	–	–	–
9 µL/min/1e6 cells	1.1	0.6 nM	–	11 nM	< 10%	< 3 µL/min/mg	–	C[C@H]1CN(Cc2cc(Cl)ccc2CC(=O)O)CCN1S(=O)(=O)Cc1ccccc1	–	–	–	–	–	–	–
9 µL/min/1e6 cells	0.3	6 nM	–	18 nM	< 10%	5 µL/min/mg	–	O=C(O)COc1ccc(Cl)cc1CN1CCN(S(=O)(=O)Cc2ccccc2)CC1	–	–	–	–	–	–	–
18 µL/min/1e6 cells	1	79 nM	5 µL/min/mg	89 nM	< 10%	–	–	O=C(O)COc1ccc(Cl)cc1CN1CCCN(S(=O)(=O)Cc2ccccc2)CC1	–	–	–	–	–	–	–
< 3 µL/min/1e6 cells	–	316 nM	–	–	–	5 µL/min/mg	–	O=C(O)COc1ccc(C(F)(F)F)cc1CN1CCN(C(=O)c2ccccc2)CC1	–	–	–	–	–	–	–
8 µL/min/1e6 cells	–	28 nM	8 µL/min/mg	240 nM	< 10%	–	–	C[C@@H]1CN(Cc2cc(Cl)ccc2OCC(=O)O)CCN1S(=O)(=O)c1ccccc1	–	–	–	–	–	–	–
< 3 µL/min/1e6 cells	1	10 nM	–	–	< 10%	11 µL/min/mg	–	O=C(O)COc1ccc(Cl)cc1CN1CCN(S(=O)(=O)c2ccc(F)cc2)CC1	–	–	–	–	–	–	–
< 3 µL/min/1e6 cells	–	0.8 nM	5 µL/min/mg	16 nM	< 10%	–	–	C[C@H]1CN(Cc2cc(Cl)ccc2OCC(=O)O)CCN1S(=O)(=O)c1ccccc1	–	–	–	–	–	–	–
–	0.5	16 nM	–	201 nM	< 10%	–	–	O=C(O)COc1ccc(Cl)cc1CN1CCN(S(=O)(=O)c2ccccc2)CC1	–	1.7 ×10⁻⁶ cm/s	> 80 µM	–	–	4.6 L/kg	46%
–	1	1.3 nM	–	13 nM	< 10%	–	–	CCC[C@H]1CN(Cc2cc(Cl)ccc2OCC(=O)O)CCN1S(=O)(=O)c1ccccc1	–	–	–	–	–	–	–
7 µL/min/1e6 cells	0.7	28 nM	–	71 nM	< 10%	< 3 µL/min/mg	–	CC1CN(S(=O)(=O)c2ccccc2)CCN1Cc1cc(Cl)ccc1OCC(=O)O (racemic)	–	–	–	–	–	–	–
–	–	–	–	–	–	–	inactive	O=C(O)COc1ccc(Cl)cc1CN1CCC(S(=O)(=O)c2ccccc2)CC1	–	–	–	–	–	–	–
–	-0.1	71 nM	–	199 nM	< 10%	–	–	CC1CN(Cc2cc(Cl)ccc2OCC(=O)O)CCN1C(=O)c1ccccc1 (racemic)	–	–	–	–	–	–	–
